# Experimental data from ChEMBL document CHEMBL1221342, “Synthesis and in vitro antitumor activity of new 4,5-dihydropyrazole derivatives” (Bioorg Med Chem, 2010).
# Key:
# Type in all cases: functional
# MOLT-4 = assay: Growth inhibition of human MOLT4 cells after 48 hrs by SRB assay; conditions: MOLT-4, 48 h; for TGI: read-out: pTGI (converted)
# Outline: (§1)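 NCI 60-cell-line screen. Cells grown in RPMI1640 with 5% fetal calf serum and 2 mM L-glutamine, with inoculum density set by cell line. Preincubated 24 h, then given compound in DMSO at 10^-4 to 10^-8 M (five 10-fold steps) for 48 h continuous exposure. Growth measured by SRB protein assay. GI50, TGI and LC50 reported as –log molar.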
# BT-549 = assay: Growth inhibition of human BT549 cells after 48 hrs by SRB assay; conditions: BT-549, 48 h; for TGI: read-out: pTGI (converted); outline: as §1
# A498 = assay: Growth inhibition of human A498 cells after 48 hrs by SRB assay; conditions: A498, 48 h; for TGI: read-out: pTGI (converted); outline: as §1
# HL-60(TB) = assay: Growth inhibition of human HL-60(TB) cells after 48 hrs by SRB assay; conditions: HL-60, 48 h; for TGI: read-out: pTGI (converted)
# Outline: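 NCI 60-cell-line screen: cells grown in RPMI1640 with 5% fetal calf serum and 2 mM L-glutamine, preincubated 24 h, then exposed to compound in DMSO at five concentrations (10^-4 to 10^-8 M) for 48 h continuous exposure. Growth estimated by sulforhodamine B protein assay; reported as pGI50 (-log molar concentration inhibiting net cell growth by 50%).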
# UO-31 = assay: Growth inhibition of human UO31 cells after 48 hrs by SRB assay; conditions: UO-31, 48 h; for TGI: read-out: pTGI (converted); outline: as §1
# MDA-MB-468 = assay: Growth inhibition of human MDA-MB-468 cells after 48 hrs by SRB assay; conditions: MDA-MB-468, 48 h; for TGI: read-out: pTGI (converted); outline: as §1
# T47D = assay: Growth inhibition of human T47D cells after 48 hrs by SRB assay; conditions: read-out: pTGI (converted); outline: as §1
# [1] = Growth inhibition of human […] cells after 48 hrs by SRB assay; conditions: for TGI: read-out: pTGI (converted); outline: as §1
# RXF 393 = assay: Growth inhibition of human RXF393 cells after 48 hrs by SRB assay; conditions: RXF 393, 48 h; outline: as §1
# HCT-116 = assay: Growth inhibition of human HCT116 cells after 48 hrs by SRB assay; conditions: HCT-116, 48 h; for TGI: read-out: pTGI (converted); outline: as §1
# IGROV-1 = assay: Growth inhibition of human IGROV1 cells after 48 hrs by SRB assay; conditions: IGROV-1, 48 h; for TGI: read-out: pTGI (converted); outline: as §1
# KM12 = assay: Growth inhibition of human KM12 cells after 48 hrs by SRB assay; conditions: KM12, 48 h; for TGI: read-out: pTGI (converted); outline: as §1
# MCF7 = assay: Growth inhibition of human MCF7 cells after 48 hrs by SRB assay; conditions: MCF7, 48 h; for TGI: read-out: pTGI (converted); outline: as §1
# SF-295 = assay: Growth inhibition of human SF295 cells after 48 hrs by SRB assay; conditions: SF-295, 48 h; outline: as §1
# SF-268 = assay: Growth inhibition of human SF268 cells after 48 hrs by SRB assay; conditions: SF-268, 48 h; for TGI: read-out: pTGI (converted); outline: as §1
# SK-OV-3 = assay: Growth inhibition of human SKOV3 cells after 48 hrs by SRB assay; conditions: SK-OV-3, 48 h; for TGI: read-out: pTGI (converted); outline: as §1
# K562 = assay: Growth inhibition of human K562 cells after 48 hrs by SRB assay; conditions: K562, 48 h; for TGI: read-out: pTGI (converted); outline: as §1
# NCI-H460 = assay: Growth inhibition of human NCI-H460 cells after 48 hrs by SRB assay; conditions: NCI-H460, 48 h; for TGI: read-out: pTGI (converted); outline: as §1
# OVCAR-8 = assay: Growth inhibition of human OVCAR8 cells after 48 hrs by SRB assay; conditions: OVCAR-8, 48 h; for TGI: read-out: pTGI (converted); outline: as §1
# PC-3 = assay: Growth inhibition of human PC3 cells after 48 hrs by SRB assay; conditions: PC-3, 48 h; for TGI: read-out: pTGI (converted); outline: as §1
# TK-10 = assay: Growth inhibition of human TK10 cells after 48 hrs by SRB assay; conditions: TK-10, 48 h; for TGI: read-out: pTGI (converted); outline: as §1
# HCC 2998 = assay: Growth inhibition of human HCC2998 cells after 48 hrs by SRB assay; conditions: HCC 2998, 48 h; outline: as §1
# U-251 = assay: Growth inhibition of human U251 cells after 48 hrs by SRB assay; conditions: U-251, 48 h; for TGI: read-out: pTGI (converted); outline: as §1
# OVCAR-4 = assay: Growth inhibition of human OVCAR4 cells after 48 hrs by SRB assay; conditions: OVCAR-4, 48 h; for TGI: read-out: pTGI (converted); outline: as §1
# HOP-62 = assay: Growth inhibition of human HOP62 cells after 48 hrs by SRB assay; conditions: HOP-62, 48 h; for TGI: read-out: pTGI (converted); outline: as §1
# NCI/ADR-RES = assay: Growth inhibition of human NCI/ADR-RES cells after 48 hrs by SRB assay; conditions: for TGI: read-out: pTGI (converted); outline: as §1
# EKVX = assay: Growth inhibition of human EKVX cells after 48 hrs by SRB assay; conditions: for TGI: read-out: pTGI (converted); outline: as §1
# UACC-62 = assay: Growth inhibition of human UACC62 cells after 48 hrs by SRB assay; conditions: UACC-62, 48 h; for TGI: read-out: pTGI (converted); outline: as §1
# SK-MEL-5 = assay: Growth inhibition of human SK-MEL-5 cells after 48 hrs by SRB assay; conditions: SK-MEL-5, 48 h; for TGI: read-out: pTGI (converted); outline: as §1
# MDA-MB-435 = assay: Growth inhibition of human MDA-MB-435 cells after 48 hrs by SRB assay; conditions: MDA-MB-435, 48 h; for TGI: read-out: pTGI (converted); outline: as §1
# SF-539 = assay: Growth inhibition of human SF539 cells after 48 hrs by SRB assay; conditions: SF-539, 48 h; for TGI: read-out: pTGI (converted); outline: as §1
# CCRF-CEM = assay: Growth inhibition of human CCRF-CEM cells after 48 hrs by SRB assay; conditions: for TGI: read-out: pTGI (converted); outline: as §1
# COLO 205 = assay: Growth inhibition of human COLO205 cells after 48 hrs by SRB assay; conditions: COLO 205, 48 h; for TGI: read-out: pTGI (converted); outline: as §1
# Malme-3M = assay: Growth inhibition of human MALME-3M cells after 48 hrs by SRB assay; conditions: read-out: pTGI (converted); outline: as §1
# OVCAR-3 = assay: Growth inhibition of human OVCAR-3 cells after 48 hrs by SRB assay; conditions: OVCAR-3, 48 h; outline: as §1
# [2] = Growth inhibition of human Hs 578T cells after 48 hrs by SRB assay; outline: as §1
# HT-29 = assay: Growth inhibition of human HT-29 cells after 48 hrs by SRB assay; conditions: HT-29, 48 h; outline: as §1
smiles,measurement,setting,value
COc1cc(C2CC(c3cccc(Br)c3)=NN2C(C)=O)cc(OC)c1OC (configuration not stated),GI50,MOLT-4,0.316 µM
same,TGI,MOLT-4,1.58 µM
same,TGI,BT-549,39.8 µM
same,GI50,A498,0.398 µM
same,TGI,A498,3.98 µM
same,GI50,HL-60(TB),0.251 µM
same,TGI,HL-60(TB),0.501 µM
same,GI50,UO-31,12.6 µM
same,TGI,UO-31,> 100 µM
same,GI50,MDA-MB-468,0.2 µM
same,TGI,MDA-MB-468,> 100 µM
same,TGI,T47D,39.8 µM
same,GI50,[1],0.158 µM
same,TGI,[1],0.631 µM
same,GI50,RXF 393,0.251 µM
same,TGI,RXF 393; read-out: pTGI (converted),1 µM
same,GI50,HCT-116,0.501 µM
same,TGI,HCT-116,> 100 µM
same,GI50,IGROV-1,2 µM
same,TGI,IGROV-1,> 100 µM
same,GI50,KM12,0.316 µM
same,TGI,KM12,20 µM
same,GI50,MCF7,0.158 µM
same,TGI,MCF7,15.8 µM
same,GI50,SF-295,0.2 µM
same,TGI,SF-295; read-out: pTGI (converted),12.6 µM
same,GI50,SF-268,1 µM
same,TGI,SF-268,79.4 µM
same,GI50,SK-OV-3,0.501 µM
same,TGI,SK-OV-3,63.1 µM
same,GI50,K562,0.126 µM
same,TGI,K562,12.6 µM
same,GI50,NCI-H460,0.316 µM
same,TGI,NCI-H460,12.6 µM
same,GI50,OVCAR-8,0.631 µM
same,TGI,OVCAR-8,> 100 µM
same,GI50,PC-3,0.2 µM
same,TGI,PC-3,31.6 µM
same,GI50,TK-10,12.6 µM
same,TGI,TK-10,63.1 µM
same,GI50,HCC 2998,1.58 µM
same,TGI,HCC 2998; read-out: pTGI (converted),25.1 µM
same,GI50,U-251,0.501 µM
same,TGI,U-251,31.6 µM
same,GI50,OVCAR-4,0.631 µM
same,TGI,OVCAR-4,> 100 µM
same,GI50,HOP-62,1 µM
same,TGI,HOP-62,79.4 µM
same,GI50,NCI/ADR-RES,0.398 µM
same,TGI,NCI/ADR-RES,> 100 µM
same,GI50,EKVX,0.631 µM
same,TGI,EKVX,> 100 µM
same,GI50,UACC-62,0.2 µM
same,TGI,UACC-62,20 µM
same,GI50,SK-MEL-5,0.251 µM
same,TGI,SK-MEL-5,12.6 µM
same,GI50,MDA-MB-435,0.0501 µM
same,TGI,MDA-MB-435,0.251 µM
same,GI50,SF-539,0.316 µM
same,TGI,SF-539,10 µM
same,GI50,CCRF-CEM,0.316 µM
same,TGI,CCRF-CEM,2 µM
same,GI50,COLO 205,0.2 µM
same,TGI,COLO 205,0.631 µM
same,TGI,Malme-3M,50.1 µM
COc1cc(C2=NN(C(C)=O)C(c3cc(OC)c(OC)c(OC)c3)C2)ccc1O (configuration not stated),GI50,MOLT-4,0.398 µM
same,TGI,MOLT-4,> 100 µM
same,GI50,BT-549,0.631 µM
same,TGI,BT-549,> 100 µM
same,GI50,A498,0.251 µM
same,TGI,A498,3.98 µM
same,GI50,HL-60(TB),0.158 µM
same,TGI,HL-60(TB),0.501 µM
same,GI50,UO-31,0.398 µM
same,TGI,UO-31,> 100 µM
same,GI50,MDA-MB-468,0.251 µM
same,TGI,MDA-MB-468,0.794 µM
same,GI50,[1],0.2 µM
same,TGI,[1],0.794 µM
same,GI50,RXF 393,0.126 µM
same,GI50,HCT-116,0.398 µM
same,TGI,HCT-116,50.1 µM
same,GI50,IGROV-1,0.501 µM
same,TGI,IGROV-1,> 100 µM
same,GI50,KM12,0.251 µM
same,TGI,KM12,> 100 µM
same,GI50,MCF7,0.251 µM
same,TGI,MCF7,> 100 µM
same,GI50,SF-295,0.2 µM
same,GI50,SF-268,0.631 µM
same,TGI,SF-268,> 100 µM
same,GI50,SK-OV-3,0.316 µM
same,TGI,SK-OV-3,> 100 µM
same,GI50,K562,0.398 µM
same,TGI,K562,> 100 µM
same,GI50,OVCAR-3,0.251 µM
same,TGI,OVCAR-3; read-out: pTGI (converted),0.631 µM
same,GI50,NCI-H460,0.398 µM
same,TGI,NCI-H460,15.8 µM
same,GI50,OVCAR-8,0.631 µM
same,TGI,OVCAR-8,> 100 µM
same,GI50,[2],0.2 µM
same,TGI,[2]; read-out: pTGI (converted),0.631 µM
same,GI50,PC-3,0.251 µM
same,TGI,PC-3,> 100 µM
same,GI50,TK-10,0.631 µM
same,TGI,TK-10,> 100 µM
same,GI50,U-251,0.398 µM
same,TGI,U-251,> 100 µM
same,GI50,OVCAR-4,0.398 µM
same,TGI,OVCAR-4,> 100 µM
same,GI50,HOP-62,0.501 µM
same,TGI,HOP-62,> 100 µM
same,GI50,NCI/ADR-RES,0.251 µM
same,TGI,NCI/ADR-RES,> 100 µM
same,GI50,EKVX,0.794 µM
same,TGI,EKVX,> 100 µM
same,GI50,UACC-62,0.316 µM
same,TGI,UACC-62,> 100 µM
same,GI50,SK-MEL-5,0.0631 µM
same,TGI,SK-MEL-5,0.501 µM
same,GI50,MDA-MB-435,0.0501 µM
same,TGI,MDA-MB-435,0.2 µM
same,GI50,SF-539,0.316 µM
same,TGI,SF-539,1 µM
same,GI50,HT-29,0.316 µM
same,TGI,HT-29; read-out: pTGI (converted),> 100 µM
same,GI50,CCRF-CEM,0.316 µM
same,TGI,CCRF-CEM,1 µM
same,GI50,COLO 205,0.251 µM
same,TGI,COLO 205,0.794 µM
same,TGI,Malme-3M,> 100 µM
